# Calls of active or inactive are those of the source. No cut-off for these calls is given here.
# How the values were obtained:
# Syrian golden hamster [1] = test: Toxicity in Syrian hamster infected with Leishmania tropica MHOM/MA/1988/LEM1314 promastigotes assessed as change in body weight at 200 mg/kg administered through oral gavage for 3 weeks starting at week 7 post infection measured during compound dosing or measured 1 week post last dose; format: organism-based, Mesocricetus auratus; conditions: in vivo, 168 h
# How it was run: (§1)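 Infected hamsters were treated daily for 21 days from week 7 post-infection (ointment 1–5%, 200 mg/kg gavage, or intralesional meglumine antimoniate 2 mg SbV/kg). Clinical signs and body weight were monitored during treatment and a 7-day follow-up. After sacrifice, liver and spleen were weighed and serum ALP, ALT, creatinine, urea and AST were measured with kits, compared with untreated infected animals.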
# Leishmania tropica [2] = test: (§2) Antileishmanial activity against Leishmania tropica MHOM/MA/1988/LEM1314 promastigotes infected in Syrian hamster assessed as reduction in parasite load in spleen at 5 % administered once daily tropically on footpad for 3 weeks starting at week 7 post infection measured 1 week post last dose by qPCR analysis relative to control; format: functional
# How it was run: (§3)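 Hamsters were infected in the footpad and treated daily for 21 days from week 7 post-infection, n = 10/group, and sacrificed 1 week after the last dose. Footpad skin, liver and spleen DNA was assayed by L. tropica-specific TaqMan qPCR (chromosome 29 target), in triplicate with 50 ng DNA per 25 μL reaction. Load was interpolated from Ct on a calibration curve of promastigote DNA, relative to base-ointment controls.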
# Syrian golden hamster [3] = test: Toxicity in Syrian hamster assessed as footpad edema at 500 mg/kg, po or 5 % administered tropically on footpad for 28 days; format: organism-based, Mesocricetus auratus; conditions: in vivo, 672 h
# Syrian golden hamster [4] = test: Toxicity in Syrian hamster infected with Leishmania tropica MHOM/MA/1988/LEM1314 promastigotes assessed as mean serum creatinine levels at 5 % administered tropically on footpad for 3 weeks starting at week 7 post infection measured 1 week post last dose (reference value: 0.19 mg/dl); format: organism-based, Mesocricetus auratus; conditions: in vivo, topical_or_ocular, 168 h
# Leishmania tropica [5] = test: as §2, with “1” for “5”; format: functional; how it was run: as §3
# Leishmania tropica [6] = test: as §2, with “liver” for “spleen”, “2 mg/kg” for “5 %”, “administered intralesionally” for “administered”, “daily” for “daily tropically”; format: functional, organism-based; how it was run: as §3
# Syrian golden hamster [7] = test: Toxicity in Syrian hamster infected with Leishmania tropica MHOM/MA/1988/LEM1314 promastigotes assessed as mean serum ALP levels at 5 % administered tropically on footpad for 3 weeks starting at week 7 post infection measured 1 week post last dose (reference value: 14.4 +/- 0.9 U/L); format: organism-based, Mesocricetus auratus; conditions: in vivo, topical_or_ocular, 168 h
# Leishmania tropica [8] = test: as §2, with “2.5” for “5”; format: functional; how it was run: as §3
# Syrian golden hamster [9] = test: Toxicity in Syrian hamster infected with Leishmania tropica MHOM/MA/1988/LEM1314 promastigotes assessed as spleen weight at 200 mg/kg administered through oral gavage for 3 weeks starting at week 7 post infection measured 1 week post last dose (reference value: 178.8 +/- 1.2 mg); format: organism-based, Mesocricetus auratus; conditions: in vivo, 168 h
# Syrian golden hamster [10] = test: Toxicity in Syrian hamster assessed as mean serum ALT levels at 500 mg/kg administered through oral gavage for 28 days (reference value: 82.2 +/- 4.8 U/L); format: organism-based, Mesocricetus auratus; conditions: in vivo, 672 h
# Syrian golden hamster [11] = test: Toxicity in Syrian hamster infected with Leishmania tropica MHOM/MA/1988/LEM1314 promastigotes assessed as mean serum ALT levels at 2.5 % administered tropically on footpad for 3 weeks starting at week 7 post infection measured 1 week post last dose (reference value: 81.6 +/- 4.9 U/L); format: organism-based, Mesocricetus auratus; conditions: in vivo, topical_or_ocular, 168 h
# Syrian golden hamster [12] = test: Toxicity in Syrian hamster infected with Leishmania tropica MHOM/MA/1988/LEM1314 promastigotes assessed as mean serum ALT levels at 5 % administered tropically on footpad for 3 weeks starting at week 7 post infection measured 1 week post last dose (reference value: 81.6 +/- 4.9 U/L); format: organism-based, Mesocricetus auratus; conditions: in vivo, topical_or_ocular, 168 h
# Syrian golden hamster [13] = test: Toxicity in Syrian hamster infected with Leishmania tropica MHOM/MA/1988/LEM1314 promastigotes assessed as diarrhea at 200 mg/kg administered through oral gavage for 3 weeks starting at week 7 post infection measured during compound dosing or measured 1 week post last dose; format: organism-based, Mesocricetus auratus; conditions: in vivo, 168 h; how it was run: as §1
# Syrian golden hamster [14] = test: Toxicity in Syrian hamster assessed as mean serum AST levels at 500 mg/kg administered through oral gavage for 28 days (reference value: 83.4 +/- 4.2 U/L); format: organism-based, Mesocricetus auratus; conditions: in vivo, 672 h
# Syrian golden hamster [15] = test: Toxicity in Syrian hamster assessed as mean serum ALT levels at 5 % administered tropically on footpad for 28 days (reference value: 82.2 +/- 4.8 U/L); format: organism-based, Mesocricetus auratus; conditions: in vivo, topical_or_ocular, 672 h
# Syrian golden hamster [16] = test: Toxicity in Syrian hamster assessed as change in body weight at 500 mg/kg, po or 5 % administered tropically on footpad for 28 days; format: organism-based, Mesocricetus auratus; conditions: in vivo, 672 h
# Syrian golden hamster [17] = test: Toxicity in Syrian hamster infected with Leishmania tropica MHOM/MA/1988/LEM1314 promastigotes assessed as mean serum AST levels at 1 % administered tropically on footpad for 3 weeks starting at week 7 post infection measured 1 week post last dose (reference value: 77.1 +/- 0.9 U/L); format: organism-based, Mesocricetus auratus; conditions: in vivo, topical_or_ocular, 168 h
# Syrian golden hamster [18] = test: Toxicity in Syrian hamster infected with Leishmania tropica MHOM/MA/1988/LEM1314 promastigotes assessed as spleen weight at 5 % administered tropically on footpad for 3 weeks starting at week 7 post infection measured 1 week post last dose (reference value: 178.8 +/- 1.2 mg); format: organism-based, Mesocricetus auratus; conditions: in vivo, topical_or_ocular, 168 h
# Leishmania tropica [19] = test: as §2, with “liver” for “spleen”, “1” for “5”; format: functional, tissue-based; how it was run: as §3
# Syrian golden hamster [20] = test: Toxicity in Syrian hamster assessed as diarrhea at 500 mg/kg, po or 5 % administered tropically on footpad for 28 days; format: organism-based, Mesocricetus auratus; conditions: in vivo, 672 h
# Leishmania tropica [21] = test: as §2, with “[…]” for “5 %”, “through oral gavage” for “tropically on footpad”; format: functional; how it was run: as §3
# Syrian golden hamster [22] = test: Toxicity in Syrian hamster assessed as pain at 500 mg/kg, po or 5 % administered tropically on footpad for 28 days; format: organism-based, Mesocricetus auratus; conditions: in vivo, 672 h
# Syrian golden hamster [23] = test: Toxicity in Syrian hamster infected with Leishmania tropica MHOM/MA/1988/LEM1314 promastigotes assessed as spleen weight at 2.5 % administered tropically on footpad for 3 weeks starting at week 7 post infection measured 1 week post last dose (reference value: 178.8 +/- 1.2 mg); format: organism-based, Mesocricetus auratus; conditions: in vivo, topical_or_ocular, 168 h
# Syrian golden hamster [24] = test: Toxicity in Syrian hamster assessed as liver weight at 5 % administered tropically on footpad for 28 days (reference value: 4.1 +/- 0.7 g); format: organism-based, Mesocricetus auratus; conditions: in vivo, topical_or_ocular, 672 h
# Syrian golden hamster [25] = test: Toxicity in Syrian hamster infected with Leishmania tropica MHOM/MA/1988/LEM1314 promastigotes assessed as mean serum AST levels at 5 % administered tropically on footpad for 3 weeks starting at week 7 post infection measured 1 week post last dose (reference value: 77.1 +/- 0.9 U/L); format: organism-based, Mesocricetus auratus; conditions: in vivo, topical_or_ocular, 168 h
# Syrian golden hamster [26] = test: Toxicity in Syrian hamster infected with Leishmania tropica MHOM/MA/1988/LEM1314 promastigotes assessed as mean serum creatinine levels at 2.5 % administered tropically on footpad for 3 weeks starting at week 7 post infection measured 1 week post last dose (reference value: 0.19 mg/dl); format: organism-based, Mesocricetus auratus; conditions: in vivo, topical_or_ocular, 168 h
# Syrian golden hamster [27] = test: Toxicity in Syrian hamster assessed as redness at 500 mg/kg, po or 5 % administered tropically on footpad for 28 days; format: organism-based, Mesocricetus auratus; conditions: in vivo, 672 h
smiles,measurement,setting,value
CC(C)=CCC[C@](C)(O)[C@@H]1CC=C(C)CC1 [LEVOMENOL],Activity,Syrian golden hamster [1],Non-Toxic
same,Activity,Leishmania tropica [2],Active
same,Activity,Syrian golden hamster [3],Non-Toxic
same,Activity,Syrian golden hamster [4],0.18 mg/dL
same,Activity,Leishmania tropica [5],Active
same,Activity,Leishmania tropica [6],Active
same,Activity,Syrian golden hamster [7],14.7 U/L
same,Activity,Leishmania tropica [8],Active
same,Activity,Syrian golden hamster [9],177.3 mg
same,Activity,Syrian golden hamster [10],82.6 U/L
same,Activity,Syrian golden hamster [11],81.3 U/L
same,Activity,Syrian golden hamster [12],81.8 U/L
same,Activity,Syrian golden hamster [13],Non-Toxic
same,Activity,Syrian golden hamster [14],82.2 U/L
same,Activity,Syrian golden hamster [15],82.5 U/L
same,Activity,Syrian golden hamster [16],Non-Toxic
same,Activity,Syrian golden hamster [17],82.2 U/L
same,Activity,Syrian golden hamster [18],193.1 mg
same,Activity,Leishmania tropica [19],Active
same,Activity,Syrian golden hamster [20],Non-Toxic
same,Activity,Leishmania tropica [21],Active
same,Activity,Syrian golden hamster [22],Non-Toxic
same,Activity,Syrian golden hamster [23],178.4 mg
same,Activity,Syrian golden hamster [24],3.4 g
same,Activity,Syrian golden hamster [25],73 U/L
same,Activity,Syrian golden hamster [26],0.21 mg/dL
same,Activity,Syrian golden hamster [27],Non-Toxic

# — ChEMBL document CHEMBL3872233, “Topical Treatment of Leishmania tropica Infection Using (-)-α-Bisabolol Ointment in a Hamster Model: Effectiveness and Safety Assessment” (J Nat Prod, 2016)
